# According to ChEMBL document CHEMBL3856288, “Amidate Prodrugs of Deoxythreosyl Nucleoside Phosphonates as Dual Inhibitors of HIV and HBV Replication” (J Med Chem, 2016):
# Experiments:
# [1] = Drug level in acetone-d6/pH 7.6 Trizma buffer treated with 1'alpha-(Adenin-9-yl)-2'-deoxy-3'-O-{[N-(diisoamyl-L-aspartate)](phenoxy)methylphosphonoamidate}-L-threose assessed as baker's yeast carboxypeptidase Y-mediated compound formation at 1 mg after 3 hrs by RP-HPLC/mass spectra analysis; type: ADME; settings: saccharomyces cerevisiae, in vitro, pH 7.6, 3 h
# [2] = Cytotoxicity against human MT4 cells assessed as decrease in cell viability after 5 days by MTT assay; type: toxicity, cell-based
# [3] = test system: Human immunodeficiency virus 1; assay: Antiviral activity against HIV1 3B infected in human MT4 cells assessed as protection against virus-induced cytopathic effect after 5 days by MTT assay; type: functional, cell-based; settings: Human immunodeficiency virus 1, 3B, MT4, 120 h
# Hepatitis B virus [4] = assay: Antiviral activity against HBV ayw1 infected in human HepG2(2.2.15) cells assessed as reduction in viral replication by measuring extracellular viral DNA copy number after 6 days by real-time qPCR method; type: functional, cell-based; settings: ayw1, HepG2 2.2.15, 144 h
# How it was run: (§1)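 HepG2 2.2.15 cells (stable line carrying two copies of the HBV ayw1 genome) were seeded at 1.5 × 10^4 cells/well in DMEM with 2% FBS and G418. After 16−24 h, compound was added in triplicate, and medium plus compound was renewed on day 3. On day 6, supernatant was Pronase-treated and extracellular HBV DNA was quantified by TaqMan qPCR against an HBV DNA standard curve to give EC50/EC90. Cell viability was read by MTS uptake to give CC50.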
# [5] = Antiviral activity against HIV2 ROD infected in human MT4 cells assessed as protection against virus-induced cytopathic effect after 5 days by MTT assay; type: functional, cell-based, Human immunodeficiency virus type 2 (ISOLATE ROD); settings: Human immunodeficiency virus 2, MT4, 120 h
# [6] = Cytotoxicity against human HepG2(2.2.15) cells assessed as reduction in cell viability by MTS assay; type: toxicity, cell-based; how it was run: as §1
# [7] = Drug level in pH 8 phosphate buffer treated with 1'alpha-(Adenin-9-yl)-2'-deoxy-3'-O-{[N-(diisoamyl-L-aspartate)](phenoxy)methylphosphonoamidate}-L-threose at 2 mg measured every 30 mins for 14 hrs by RP-HPLC/mass spectra analysis
# [8] = Selectivity index, ratio of CC50 for human MT4 cells to EC50 for HIV2 ROD infected in human MT4 cells; type: toxicity, cell-based; settings: read-out: Ratio CC50/EC50
# [9] = Selectivity index, ratio of CC50 for human MT4 cells to EC50 for HIV1 3B infected in human MT4 cells; type: toxicity, cell-based; settings: read-out: Ratio CC50/EC50
# [10] = Selectivity ratio of CC50 for human HepG2(2.2.15) cells to EC50 for reduction in HBV ayw1 extracellular DNA copy number; settings: read-out: Ratio CC50/EC50
# How it was run: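 HepG2 2.2.15 cells (two HBV ayw1 genome copies), 1.5 × 10^4 cells/well in DMEM with 2% FBS and G418; compound dosed in triplicate and medium renewed on day 3. On day 6, Pronase-treated supernatant HBV DNA measured by TaqMan qPCR against a standard curve, giving EC50. MTS uptake gave CC50, and the ratio was calculated from these.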
# [11] = Half life in human liver S9 fraction at 100 uM by HPLC-UV method; type: ADME, subcellular
# How it was run: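 Incubation started by adding human liver S9 fraction (4 mg/mL) at 37 °C; aliquots at 0, 10, 20, 30, 60 min quenched in acetonitrile, centrifuged, supernatant analysed by C18 HPLC with UV at 260 nm; parent peak area versus time 0 gave percent remaining and half-life.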
# [12] = Half life in human liver microsomes at 0.1 uM in presence of NADPH-regenerating system by HPLC MS/MS method; type: ADME
# How it was run: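 Pooled liver microsomes preincubated 10 min at 37 °C with NADPH-regenerating system (1 mM NADP, 5 mM G6P, 1 U/mL G6PDHase) in phosphate buffer pH 7.4, 3 mM MgCl2, 1 mM EDTA; compound added at 0.1 μM final; samples at 0, 15, 30, 45, 60 min quenched in acetonitrile/methanol, analysed by HPLC MS/MS.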
# Hepatitis B virus [13] = assay: Antiviral activity against HBV ayw1 infected in human HepG2(2.2.15) cells assessed as reduction in viral replication by measuring intracellular viral DNA copy number after 6 days by real-time qPCR method; type: functional, cell-based; settings: ayw1, HepG2 2.2.15, 144 h
# How it was run: (§2)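 The protocol was the same as the primary HepG2 2.2.15 assay (triplicate dosing, medium plus compound renewed on day 3, 6-day course). At the end, total intracellular DNA was isolated from the cells and HBV DNA copy number was measured by TaqMan qPCR to give EC50/EC90. CC50 came from MTS viability, and SI was taken as CC50/EC50.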
# [14] = Selectivity ratio of CC50 for human HepG2(2.2.15) cells to EC50 for reduction in HBV ayw1 intracellular DNA copy number; type: ADME, cell-based; settings: read-out: Ratio CC50/EC50; how it was run: as §2
SMILES,Drug metabolism [1],EC50 (Hepatitis B virus [4]),EC90 (Hepatitis B virus [4]),EC50 (Hepatitis B virus [13]),EC90 (Hepatitis B virus [13]),CC50 at 120 h [2],EC50 [3],EC50 [5],CC50 [6],Drug metabolism [7],selectivity ratio [8],selectivity ratio [9],selectivity ratio [10],half-life at 100 µM [11],half-life at 0.1 µM [12],selectivity ratio [14]
CC(C)CCOC(=O)C[C@H](NP(=O)(O)CO[C@H]1CO[C@@H](n2cnc3c(N)ncnc32)C1)C(=O)O,Metabolite_Detected,–,–,–,–,–,–,–,–,–,–,–,–,–,–,–
CC(C)CCOC(=O)C[C@H](NP(=O)(O)CO[C@H]1CO[C@@H](n2cnc3c(N)ncnc32)C1)C(=O)OCCC(C)C,–,–,–,–,–,–,–,–,–,Metabolite detected,–,–,–,–,–,–
CC(C)OC(=O)[C@H](C)NP(=O)(CO[C@H]1CO[C@@H](n2ccc(N)nc2=O)C1)Oc1ccccc1 (stereo partly drawn),–,47.9 µM,–,–,–,> 160 µM,> 160 µM,> 160 µM,> 100 µM,–,–,–,> 2,–,–,–
CC(C)OC(=O)[C@H](C)NP(=O)(CO[C@H]1CO[C@@H](n2cnc3c(N)ncnc32)C1)Oc1ccccc1 (stereo partly drawn),–,0.03 µM,> 10 µM,–,–,61.8 µM,0.103 µM,0.0535 µM,> 10 µM,–,1150,597,> 333,> 60 min,> 60 min,–
CCCOC(=O)[C@H](Cc1ccccc1)NP(=O)(CO[C@H]1CO[C@@H](n2cnc3c(N)ncnc32)C1)N[C@@H](Cc1ccccc1)C(=O)OCCC,–,0.01 µM,4.2 µM,0.03 µM,6.37 µM,1.12 µM,0.0033 µM,0.002 µM,> 10 µM,–,570,347,> 1000,< 10 min,7 min,> 3330
Cc1cn([C@H]2C[C@@H](OCP(=O)(N[C@@H](CC(=O)OCCC(C)C)C(=O)OCCC(C)C)Oc3ccccc3)CO2)c(=O)[nH]c1=O (stereo partly drawn),–,0.25 µM,> 100 µM,–,–,42.2 µM,0.0173 µM,0.011 µM,34 µM,–,3860,2350,136,–,–,–

# Now from value to molecule, other results behind:
Drug metabolism [1],EC50 (Hepatitis B virus [4]),EC90 (Hepatitis B virus [4]),EC50 (Hepatitis B virus [13]),EC90 (Hepatitis B virus [13]),SMILES,CC50 at 120 h [2],EC50 [3],EC50 [5],CC50 [6],Drug metabolism [7],selectivity ratio [8],selectivity ratio [9],selectivity ratio [10],half-life at 100 µM [11],half-life at 0.1 µM [12],selectivity ratio [14]
–,> 100 µM,> 100 µM,–,–,Nc1nc2c(ncn2[C@H]2C[C@@H](OCP(=O)(O)O)CO2)c(=O)[nH]1,> 302 µM,> 302 µM,> 302 µM,> 100 µM,–,–,–,–,–,–,–
–,> 100 µM,> 100 µM,–,–,Nc1ccn([C@H]2C[C@@H](OCP(=O)(O)O)CO2)c(=O)n1,> 343 µM,> 343 µM,> 343 µM,> 100 µM,–,–,–,–,–,–,–
–,40.2 µM,–,–,–,Cc1cn([C@H]2C[C@@H](OCP(=O)(O)O)CO2)c(=O)[nH]c1=O,297 µM,27.1 µM,23.6 µM,> 100 µM,–,13,11,> 2.49,–,–,–
–,79.6 µM,> 100 µM,–,–,Nc1ncnc2c1ncn2[C@@H]1OC[C@H](OCP(=O)(O)O)[C@H]1F,262 µM,≥ 222 µM,≥ 214 µM,> 100 µM,–,–,–,–,–,–,–
